The nature of series [1]: Inhibition of FAM-pYLPQTV binding to unphosphorylated STAT3 beta (unknown origin) expressed in Escherichia coli BL21 Rosetta cells after 5 mins by fluorescence polarization assay. The arrangement: species or system Homo sapiens. The method in brief: (§1)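 Unphosphorylated STAT3βtc was expressed in E. coli with IPTG induction overnight at 21 °C, then purified by ion exchange. In PBS pH 7.4, 350 nM protein was mixed with 10 nM FAM-pYLPQTV (final). Base polarization was read, inhibitor was added, the plate was shaken 5 min and read again. % inhibition = (X−Y)/X×100, each term corrected for free probe.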
(In general: Fluorescence polarisation rises when a labelled molecule tumbles more slowly, as on binding a larger partner.)

A further series relates to MDA-MB-231. Description: Cytotoxicity against human MDA-MB-231 cells assessed as reduction in cell viability after 24 hrs by MTT assay. Format: functional, cell-based. As to conditions: MDA-MB-231, 24 h. In outline:
(§2)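 Cells kept at 37 °C, 5% CO2. MDA-MB-231 were grown in DMEM with 10% FBS, 2 mM L-glutamine, NEAA and pen-strep, seeded at 2500 cells/well. A4 were grown in RPMI 1640 with 10% FBS and pen-strep, seeded at 5000 cells/well. WI-38 were grown in DMEM with 10% FBS, seeded at 5000 cells/well. Plates rested 24 h before compound was added in triplicate. MTT absorbance was read at 570 nm.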
In general terms: Tetrazolium dyes change colour on reduction, which living cells bring about.

Series [2] can be described thus: Inhibition of unphosphorylated STAT3 beta dimerization (unknown origin) expressed in Escherichia coli BL21 Rosetta cells after 5 mins by fluorescence polarization assay. The arrangement: species or system Homo sapiens. The method in brief:
as §1

Series [3] is filed under the species Homo sapiens. Description: Inhibition of unphosphorylated STAT3 beta dimerization (unknown origin) expressed in Escherichia coli BL21 Rosetta cells at 100 uM after 5 mins by fluorescence polarization assay relative to STA-21.
The nature of series [4]: Cytotoxicity against human A4 cells assessed as reduction in cell viability after 24 hrs by MTT assay. Format: functional, cell-based. The method in brief: as §2
Series [5] is filed under the species Homo sapiens. Description: Inhibition of unphosphorylated STAT3 beta dimerization (unknown origin) expressed in Escherichia coli BL21 Rosetta cells at 100 uM after 5 mins by fluorescence polarization assay relative to pYLKTKF. In outline:
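Same STAT3βtc/FAM-pYLPQTV polarization displacement setup: 350 nM protein, 10 nM probe, PBS pH 7.4, 5 min after addition. Ligand tested at 100 μM. Its % inhibition (B) was expressed as B/A×100, where A is the % inhibition from 100 μM […], taken as 100%.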

A further series concerns WI-38. As to the kind of experiment: Cytotoxicity against human WI38 cells assessed as reduction in cell viability at 100 uM after 24 hrs by MTT assay. Format: cell-based. As to conditions: wi-38, 24 h. In outline: as §2

The IC50 is the midpoint of a concentration-inhibition curve. In general, inhibition refers to the relative decrease from the control value, in per cent. As to `COC(=O)C1=C[C@H](O)C[C@H]2[C@@]1(C)C=C[C@](O)(C(=O)O)[C@@]2(C)CC(OC(C)=O)c1ccoc1` (stereo not given in full), the IC50 in series [1] was 42 µM; with MDA-MB-231, 10 µM; in series [2] it was 42 µM; in series [4], greater than 10 µM. In addition, the figures for the inhibition in the series filed under Homo sapiens [3] and in the series filed under Homo sapiens [5] were 119% and 60%, respectively. Besides, the Activity entry in the series on WI-38 is on record as “Non-Toxic”.
Consider `C[C@H]1C[C@H]2OC(=O)[C@@]34O[C@@H]3CC[C@@H]([C@]1(C)CCC1=CCOC1=O)[C@@]24C`, for which the IC50 in the series with MDA-MB-231 was determined as 5.4 µM.
Regarding `C[C@@]1(CC(O)c2ccoc2)C(C(=O)O)=CC[C@]2(C)[C@H]1[C@H]1C=C[C@@]2(O)C(=O)O1` (stereo not given in full), the IC50 was 17 µM in series [1], 7.8 µM in the series on MDA-MB-231, 17 µM in series [2] and greater than 10 µM in series [4]. Further, the inhibition was determined as 130% in the series filed under Homo sapiens [3] and 72% in the series filed under Homo sapiens [5]. For the same molecule, the Activity result in the series with WI-38 is on record as “Non-Toxic”.
